Drawing on PubChem BioAssay AID624095 (The Scripps Research Institute Molecular Screening Center, 2012), this text covers MIC and fold potentiation for 22 molecules.

Broadly, the MIC is the lowest concentration that inhibits growth of the organism.

Each structure is given as a SMILES string. Activity calls are given as the source filed them.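 The calls were made as follows: active = MIC at a fourfold reduction of 10 µM or lower; inactive = MIC at a fourfold reduction above 10 µM.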

The first experiment deals with IMP-1 P. aeruginosa KN20 growth with imipenem, OD600. In words: growth inhibition synergy, KN20 P. aeruginosa with imipenem – strain KN20, clinical isolate, powder samples, VIM-2 MBL inhibitor project, late-stage follow-up (AID 624095).
Details: not given
Put shortly:
(§1)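 Compound dosing: Checkerboard two-fold serial dilutions, compound across rows | System: Log-phase bacteria | Medium: Mueller-Hinton broth with adjusted cations (CAMHB) | Measured by: Turbidity measured by optical absorbance | Incubation: Bacterial incubation of at least 18 h, 37 °C, aerobic | Also added: Imipenem in two-fold serial dilutions, orthogonal to compound | Read-out: MIC per CLSI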
Turning to `CC(C)N1CCN(NC(=O)CN2C(=O)/C(=C/c3c(Cl)cccc3Cl)SC2=S)CC1`, the MIC was > 50 µM (inactive).

In the case of `CN1CCN(NC(=O)CN2C(=O)/C(=C/c3c(Cl)cccc3Cl)SC2=S)CC1`, the MIC was > 100 µM (inactive).

Take `CN1CCN(NC(=O)CN2C(=O)/C(=C/c3c(F)cccc3Cl)SC2=S)CC1`: the MIC is > 50 µM (inactive).

Regarding `O=C(CN1C(=O)/C(=C/c2c(Cl)cccc2Cl)SC1=S)NCc1ccccn1`, the MIC was > 100 µM (inactive).

For `O=C(CN1C(=O)/C(=C/c2c(Cl)cccc2Cl)SC1=S)NN1CCN(Cc2ccccc2)CC1`, the MIC was > 50 µM (inactive).

On to `O=C(CN1C(=O)/C(=C/c2c(Cl)ccc(Cl)c2Cl)SC1=S)NN1CCCCC1`, for which the MIC is > 50 µM (inactive).

As for `CC(C)(C)OC(=O)N1CCN(NC(=O)CN2C(=O)/C(=C/c3c(Cl)ccc(Cl)c3Cl)SC2=S)CC1`, the MIC was > 50 µM (inactive).

In the case of `CC(C)(C)OC(=O)N1CCN(NC(=O)CN2C(=O)/C(=C/c3c(Cl)cccc3Cl)SC2=S)CC1`, the MIC is > 100 µM (inactive).

Consider `CC(=O)N1CCN(NC(=O)CN2C(=O)/C(=C/c3c(Cl)cccc3Cl)SC2=S)CC1`, for which the MIC was > 50 µM (inactive).

With `CN1CCN(NC(=O)CN2C(=O)/C(=C/c3c(F)cccc3C(F)(F)F)SC2=S)CC1`, the MIC is > 50 µM (inactive).

As to `CN1CCN(NC(=O)CN2C(=O)/C(=C/c3c(Cl)ccc(Cl)c3Cl)SC2=S)CC1`, the MIC was > 50 µM (inactive).

With `O=C(CN1C(=O)/C(=C/c2c(Cl)cccc2Cl)SC1=S)NN1CCN(C(=O)c2ccccc2)CC1`, the MIC was > 50 µM (inactive).

In the case of `CN1CCN(NC(=O)CN2C(=O)/C(=C/c3c(Cl)ccc(C(F)(F)F)c3Cl)SC2=S)CC1`, the MIC is > 50 µM (inactive).

Take `O=C(CN1C(=O)/C(=C/c2c(Cl)cccc2Cl)SC1=S)NN1CCNCC1`: the MIC is > 50 µM (inactive).

Turning to `O=C(CN1C(=O)/C(=C/c2c(Cl)ccc(Cl)c2Cl)SC1=S)NN1CCNCC1`, the MIC was > 50 µM (inactive).

As for `O=C(CN1C(=O)/C(=C/c2c(Cl)ccc(Cl)c2Cl)SC1=S)NCc1ccccn1`, the MIC was > 50 µM (inactive).

Consider `O=C(CN1C(=O)/C(=C/c2c(Cl)cccc2Cl)SC1=S)NN1CCCCC1`, for which the MIC was > 100 µM (inactive).

In the case of `CCN(CC)OC(=O)CN1C(=O)/C(=C/c2c(Cl)cccc2Cl)SC1=S`, the MIC was > 100 µM (inactive).

Consider `O=C(O)CN1C(=O)/C(=C/c2c(Cl)cccc2Cl)SC1=S`, for which the MIC was > 100 µM (inactive).

For the molecule `CN1CCN(NC(=O)CN2C(=O)/C(=C/c3c(C(F)(F)F)ccc(Cl)c3Cl)SC2=S)CC1`, the MIC was > 50 µM (inactive).

On to `O=C(O)CN1C(=O)/C(=C/c2c(F)cccc2C(F)(F)F)SC1=S`, for which the MIC was > 50 µM (inactive).

Regarding `CN1CCN(C(=O)CN2C(=O)/C(=C/c3c(Cl)ccc(Cl)c3Cl)SC2=S)CC1`, the MIC is > 50 µM (inactive).

Tested on in a further experiment: not listed separately
The description is as above. The conditions noted are these: IMP-1 P. aeruginosa KN20 growth with imipenem, OD600; measured here: max imipenem fold potentiation; stronger effect = higher value. A digest of the protocol:
as §1
Consider `CN1CCN(NC(=O)CN2C(=O)/C(=C/c3c(F)cccc3Cl)SC2=S)CC1`, for which the fold potentiation is 2.

As for `CN1CCN(NC(=O)CN2C(=O)/C(=C/c3c(Cl)ccc(Cl)c3Cl)SC2=S)CC1`, the fold potentiation amounted to 2.

In the case of `CN1CCN(NC(=O)CN2C(=O)/C(=C/c3c(Cl)ccc(C(F)(F)F)c3Cl)SC2=S)CC1`, the fold potentiation stood at 2.
